Reference: PubChem BioAssay
A number with no mark means an inactive call. Records with an inconclusive call do not appear. Active and inactive are the calls of the source.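 How the source made its calls, unless noted: active means viability increase at or above a cutoff of the median across tested compounds plus 3 SD (cut at about 8.5% in these data, passing the limit was not always enough); inconclusive means some gains above the cutoff, reason not given; inactive means the rest.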

Key:
[1] = S. cerevisiae growth inhibition in permissive medium (OD615), pilot counter-assay for S. cerevisiae lifespan shortening project, permissive growth control (AID 705;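 active means growth inhibition above 25% in both replicates, a cutoff set 3 SD above the mean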); conditions: OD615, 24 h, at 10 µM, stronger effect = higher value
Method in brief: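 System – S. cerevisiae with engineered DeaD lifespan system · Buffer or medium – SC raffinose/galactose permissive medium · Schedule – cells pre-grown 4 h, then 24 h compound exposure, 30 °C humidified · Technique – culture turbidity as optical density at 615 nm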

[2] = S. cerevisiae growth inhibition in restrictive medium, OD615, pilot screen, restrictive growth control, yeast lifespan reduction project (AID 706;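 active means growth inhibition above a set limit, 3 SD over mean compound inhibition, in both replicates, cut at about 43% in these data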;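 further: modified DeaD lifespan yeast strain shifted to restrictive glucose medium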); conditions: OD615, 48 h, at 10 µM, stronger effect = higher value
Method in brief: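 Material: engineered S. cerevisiae DeaD strain / Medium: glucose-based CSMM-D restrictive medium / Compound: single dose of 10 µM compound final, 0.25% DMSO / Timing: 4 h pre-incubation, 48 h exposure at 30 °C / Technique: OD615 absorbance reading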

[3] = doxorubicin toxicity protection in MRP-1 cells – H69AR cells, CellTiter-Glo, duplicate, MRP-1 activator project, pilot screen (AID 807); conditions: H69AR viability with doxorubicin, CellTiter-Glo luminescence; at 10 µM; stronger effect = higher value;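 further: compound pretreatment 18-22 h then 72 h combined with doxorubicin; 0% = doxorubicin alone and 100% = vehicle without doxorubicin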
[4] = viability of HCT116 without oncogenic beta-catenin – human colon tumor cells, pilot screen (AID 823;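 active means cell viability at or below a set limit in both duplicate runs, the limit being the all-compound median minus 4 SD, cut at about 23% in these data, passing the limit was not always enough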;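 further: 0% = wells killed by 20 µM Hyamine and 100% = untreated DMSO cell wells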); conditions: HCT116 beta-catenin knockout viability, CellTiter-Glo, 60 h; at 10 µM; stronger effect = lower value
[5] = viability of PTEN-null HCT116 cells – cell-based, HCT116 clonal line, CellTiter-Glo, pilot screen (AID 824;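 active means viability at or below 27.92% in each of two runs, the all-compound median minus 4 SD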;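 further: 0% = 20 µM Hyamine control and 100% = vehicle cell control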); conditions: HCT116 PTEN-deleted viability, 60 h, at 10 µM, stronger effect = lower value
[6] = RAM pathway blockade in budding yeast – dse1pr::URA3 reporter, 5-FOA selection, pilot screen (AID 869;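 active means inhibition over a set limit, the all-compound mean plus 3 SD, in both replicate runs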;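 further: 0% = DMSO wells with no growth and 100% = 10 µM 1-NA-PP1 with full growth; RAM network block rescues cells from 5-FOA so hits raise OD615 growth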); conditions: S. cerevisiae dse1pr::URA3 5-FOA growth, OD615, 2 d; at 10 µM; stronger effect = higher value; strain carries analog-sensitive mutant Cbk1 kinase
[7] = RAM signaling pathway blockade in yeast – S. cerevisiae, Pdr1DBD-CYC8 efflux-inhibited sensitized strain, primary screen (AID 1298;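 active means RAM network inhibition above 8.4% in each of two replicates, 3 SD over the compound average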;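 further: 0% = DMSO untreated cells without growth and 100% = 10 µM 1-NA-PP1 full growth; higher means more yeast growth rescued from 5-FOA killing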); conditions: S. cerevisiae cbk1-as DSE1-URA3 strain, 5-FOA growth OD615, 2 d; at 50 µM; stronger effect = higher value

Compound | growth inhibition [1] [%] | growth inhibition [2] [%] | viability increase [3] [%] | viability [4] | viability [5] | inhibition [6] [%] | RAM network inhibition [7] [%]
Cc1cc(Nc2ccc(F)cc2F)n2nc(C)nc2n1 | -20.2 | -3.57 | -1.98 | 104% | 98.5% | 0.33 | 2.94
O=C(NCCN1C(=O)C2C3C=CC(C3)C2C1=O)Nc1ccccc1 (stereo unspecified) | -8.45 | 1.35 | 0.28 | 102% | 93.2% | 0.71 | -0.05
CCOc1ccccc1C1N(c2ccc(OC)cc2)C(=O)C2CCCN21 (stereo unspecified) | -3.72 | -10.4 | -0.9 | 99.8% | 101% | 2.9 | -1.29
COc1ccc(C2C(C(=O)NCCN3CCOCC3)c3ccccc3C(=O)N2C)cc1OC (stereo unspecified) | -2.92 | -2.97 | -0.98 | 91.5% | 100% | 1.24 | 3.26
Cc1ccc2c(c1)C(c1ccccc1)N(C(=O)C(C)C)CC(=O)N2 (stereo unspecified) | -14.9 | -15.6 | -1.2 | 102% | 92.1% | 1.64 | 4.21
Cc1nc(S(=O)(=O)c2ccc(Cl)cc2)c(NCc2ccccc2)o1 | -6.92 | -2.45 | -0.96 | 94.5% | 95.5% | 2.39 | 4.59
CC1(C)CC(=O)C2=C(C1)Nc1ccccc1NC2c1ccccn1 (stereo unspecified) | 11.4 | 3.1 | -3.1 | 100% | 95.4% | 0.245 | 3.12
Cc1c(N=C2C(=O)Nc3ccccc32)c(=O)n(-c2ccccc2)n1C | -1.19 | 0.225 | -2.29 | 108% | 90.3% | 0.61 | 1.79
CC1=C(C(=O)OCc2ccc3c(c2)OCO3)C(c2ccc(Cl)cc2)NC(=O)N1 (stereo unspecified) | -4.12 | -5.46 | -4.91 | 19.4% (active) | 22.3% (active) | 1.32 | 4.12
CC(=O)C(Sc1ccc2nnc(-c3ccc(F)cc3)n2n1)C(C)=O | 2.49 | 26.7 | -3.38 | 91% | 86.3% | -0.355 | 7.13
CCn1c(CNC(=O)C(C)(C)C)nc2ccccc21 | -13.2 | -10.8 | -1.1 | 104% | 101% | 1.73 | 1.9
Cc1c(C(=O)OCC2CCCO2)[nH]c2c1C(=O)CC(c1ccc(N(C)C)cc1)C2 (stereo unspecified) | -4.14 | 3.2 | -0.25 | 67.7% | 71.5% | 1.09 | 6.62
Cc1ccc(CC(CC(=O)O)C(=O)NC2CCCCC2)cc1 (stereo unspecified) | -8.33 | -0.295 | -0.76 | 101% | 99.2% | 2.5 | 3.83
O=C(NC1CCCCCC1)C1CCN(S(=O)(=O)c2cccc3cccnc23)CC1 | 8.96 | 6.42 | 2.08 | 99.5% | 105% | -0.605 | 1.35
COc1ccccc1S(=O)Cc1ccc(C(=O)NC2CCCC2)o1 (stereo unspecified) | 4.5 | 4.6 | -2.33 | 107% | 101% | 0.395 | 3.24
O=C(NCc1cccnc1)NC1(c2ccccc2)CC1 | -2.17 | -17.7 | 0.15 | 106% | 100% | 0.49 | 0.4
N=c1c2c(n(Cc3ccc(F)cc3)c3c1CCC3)CCC2 | -12.2 | -14.7 | -0.55 | 34.5% | 38.9% | 0.8 | 0.77
O=S(=O)(NCCc1csc(-c2cccnc2)n1)c1cccs1 | 1.37 | -2.33 | -1.11 | 104% | 96.8% | 1.42 | 0.73
Cc1csc2nc(CNS(=O)(=O)c3ccc4c(c3)OCCO4)cn12 | 4.07 | -5.18 | -1.85 | 91.9% | 85.7% | 3.93 | 2.03
CSc1oc(-c2ccc(F)cc2)nc1S(=O)(=O)c1ccc(F)cc1 | -2.23 | -6.25 | -1.96 | 85.1% | 79.6% | 1.59 | 4.1
c1cnc(N2CCSCC2)nc1 | 2.61 | 2.42 | -2.73 | 104% | 101% | 0.69 | 3.1
CC1(C(=O)NCc2cccnc2)CCC(=O)N1Cc1cccs1 (stereo unspecified) | -2.29 | -1.24 | 0.38 | 108% | 102% | 0 | 3.95
CCOC(=O)c1cn[nH]c1N | -3.76 | 10.1 | 0 | 101% | 102% | -0.235 | 0.61
O=C1c2cccnc2C(=O)N1Cc1cccs1 | -1.61 | -4.64 | -0.5 | 98.5% | 102% | 1.4 | 0.21

Compound | growth inhibition [1] [%] | growth inhibition [2] [%] | viability increase [3] [%] | viability [4] | viability [5] | inhibition [6] [%] | RAM network inhibition [7] [%]
O=C(NCc1ccccn1)c1nnc(Cc2ccc(Cl)cc2)o1 | -1.48 | 2.66 | 1.55 | 108% | 103% | 0.515 | -1.46
COCCn1c(=O)[nH]c2cc(C(=O)NCC3CCCO3)ccc2c1=O (stereo unspecified) | -6.33 | -1.18 | -0.04 | 100% | 95.2% | 1.23 | 1.45
CN1C(=O)CS(=O)c2ccc(C(=O)NC3CC3)cc21 (stereo unspecified) | 1.7 | -0.875 | -2.2 | 99.4% | 95.4% | 2.25 | -1.59
CCCCCSc1nnc2c(n1)OC(C)N(C(C)=O)c1ccccc1-2 (stereo unspecified) | -10.3 | -6.29 | -4.28 | 82.8% | 86.5% | 1.47 | 2.22
CC(C)CC(NS(=O)(=O)c1ccc2c(c1)oc(=O)n2C)C(=O)N1CC=C(c2ccccc2)CC1 (stereo unspecified) | -18.2 | -14.5 | -3.44 | 85.9% | 83.3% | 0.535 | 6.89
COc1ccc(N(CC(=O)N2CCN(c3ccccc3)CC2)S(=O)(=O)c2c(C)noc2C)cc1 | -9.29 | -0.83 | -4.48 | 93.7% | 85.6% | 0.315 | 3.7
N#CC1=C(SCC(=O)Nc2ccccc2)NC(=O)CC1c1ccc(O)cc1 (stereo unspecified) | -15.2 | -10.5 | -2.43 | 91.4% | 86.5% | 1.42 | -0.69
CCOC(=O)c1cc(-c2ccc(C)o2)nn1CCC#N | -6.98 | 4.24 | 0.21 | 101% | 102% | 0.86 | 3.69
Cc1c(NC(=O)c2ccco2)cccc1-c1nc2cccnc2s1 | 1.62 | -4.21 | -4.21 | 97.4% | 95.5% | 2.2 | 5.74
Cc1cc(SCC(=O)OCC(=O)N2CCN(C(=O)c3ccco3)CC2)c(C)cc1Br | -2.27 | 4.81 | -2.19 | 91.4% | 98.2% | 0.31 | 0.4
Cc1ccc2cc(-c3noc(C4CCCO4)n3)c(=O)[nH]c2c1 (stereo unspecified) | -12.5 | -7.12 | -0.44 | 108% | 100% | 0.82 | 4.44
CCCCCn1c(CNC(=O)CC)nc2ccccc21 | -6.04 | -11.1 | 0.02 | 97.5% | 96.5% | 1.53 | 4.9
C=CCSC1=N/C(=C\c2ccc(C)o2)C(=O)S1 | -9.79 | -6.84 | -3.69 | 101% | 98.6% | 1.58 | 2.06
OC(COc1ccc2ccccc2c1)CN1CCN(c2ccc(F)cc2)CC1 (stereo unspecified) | 3.06 | -5.26 | -4.36 | 81.7% | 84.4% | 1.09 | 1.23
Cc1cccc(N2CCN(C(=O)C3CCN(c4nnc(-n5cccc5)s4)CC3)CC2C)c1 (stereo unspecified) | -6.52 | -21.5 | -1.6 | 40.1% | 45% | 0.825 | 2.84
CC(C)OC(=O)C1C2C=CC3(CN(C(C)c4ccc(Br)cc4)C(=O)C13)O2 (stereo unspecified) | -19.3 | -19.3 | -2.07 | 96.8% | 94.1% | 0.395 | 6.84
COC(=O)CSc1ccc2nnc(-c3ccc(OC)c(OC)c3)n2n1 | -10.3 | -18.4 | -0.56 | 106% | 107% | -0.01 | 3.82
C=CCn1c(CCCNC(=O)CCC)nc2ccccc21 | 2 | 0.97 | -0.01 | 99.4% | 103% | -0.095 | 4.24
O=C(CSc1nc2c(c(=O)n1-c1ccc(Cl)cc1)SCC2)N1CCOCC1 | -10.3 | -2.5 | -2.79 | 97.6% | 101% | -0.06 | -0.16
OCCN1CCN(Cc2cc(Br)cc(Br)c2O)CC1 | -18.3 | -14 | -2.23 | 92.6% | 96.3% | 2.87 | -0.43
CNC(=O)c1c(NC(=O)c2nc3ccccc3s2)sc2c1CCC2 | 1.6 | -6.17 | -3.81 | 67.5% | 61% | 0.625 | 5.05
CCN=C(NCC)SC1CC(=O)N(c2cccc(OC)c2)C1=O (stereo unspecified) | 5.98 | 1.56 | -1.43 | 101% | 94.6% | 0.04 | 7.47
CC(C)(C)N1C(=O)c2ccc(C(=O)Nc3nccs3)cc2C1=O | -7.12 | -7.02 | -0.27 | 106% | 103% | 0.64 | 0.63
COC(=O)c1ccc(NC(=O)c2cnc3scc(C)n3c2=O)cc1 | -9.29 | -13.3 | 1.67 | 101% | 95.8% | 0.345 | 2.36
